Laboratory results: ChEMBL document CHEMBL1926614, “Substituted thiazoles V. synthesis and antitumor activity of novel thiazolo[2,3-b]quinazoline and pyrido[4,3-d]thiazolo[3,2-a]pyrimidine analogues” (2012)

Assays:
Type in all cases: functional
[1] = system: HCT-15; assay: Growth inhibition of human HCT15 cells at 10 uM after 48 hrs by coulter counting; conditions: HCT-15, 48 h, read-out: GI
Method in brief: (§1)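 Single-dose primary screen across the full NCI 60-cell-line panel. Stocks were made in DMSO and diluted in PBS to a final DMSO below 1%. Cultures at 6 × 10⁴ cells/ml were run in duplicate wells alongside PBS/DMSO vehicle controls at 37 °C in humidified 5% CO₂. Data were expressed as percent growth of treated cells.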

[2] = system: UACC-257; assay: Growth inhibition of human UACC257 cells at 10 uM after 48 hrs by coulter counting; conditions: UACC-257, 48 h, read-out: GI
Method in brief: (§2)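 Single-dose screen in the NCI 60 human tumor cell line panel (nine subpanels). Compounds dissolved in DMSO and diluted in phosphate buffered saline, keeping final DMSO below 1%. Added in duplicate wells to cells at 6 × 10⁴ cells/ml. Controls held PBS and DMSO at matching dilutions. Incubated at 37 °C, humidified, 5% CO₂. Reported as percent growth of treated cells.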

[3] = system: UACC-62; assay: Growth inhibition of human UACC62 cells at 10 uM after 48 hrs by coulter counting; conditions: UACC-62, 48 h, read-out: GI; method in brief: as §2
[4] = system: CCRF-CEM; assay: Growth inhibition of human CCRF-CEM cells at 10 uM after 48 hrs by coulter counting; conditions: read-out: GI; method in brief: as §1
[5] = system: HL-60(TB); assay: Growth inhibition of human HL-60(TB) cells at 10 uM after 48 hrs by coulter counting; conditions: HL-60, 48 h, read-out: GI
Method in brief: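 Test compound was dissolved in DMSO and diluted in phosphate-buffered saline to a final DMSO level below 1%. Dilutions were plated in duplicate with cell culture at 6 × 10⁴ cells/ml. Vehicle controls held PBS and DMSO at matching dilutions. Incubation was at 37 °C, humidified, under 5% CO₂. Data were reported as percent growth of treated cells.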

[6] = system: K562; assay: Growth inhibition of human K562 cells at 10 uM after 48 hrs by coulter counting; conditions: K562, 48 h, read-out: GI; method in brief: as §1
[7] = system: MOLT-4; assay: Growth inhibition of human MOLT4 cells at 10 uM after 48 hrs by coulter counting; conditions: MOLT-4, 48 h, read-out: GI; method in brief: as §1
[8] = system: RPMI-8226; assay: Growth inhibition of human RPMI8226 cells at 10 uM after 48 hrs by coulter counting; conditions: RPMI-8226, 48 h, read-out: GI; method in brief: as §1
[9] = system: A549; assay: Growth inhibition of human A549 cells at 10 uM after 48 hrs by coulter counting; conditions: A549, 48 h, read-out: GI; method in brief: as §1
[10] = system: EKVX; assay: Growth inhibition of human EKVX cells at 10 uM after 48 hrs by coulter counting; conditions: read-out: GI; method in brief: as §1
[11] = system: HOP-62; assay: Growth inhibition of human HOP62 cells at 10 uM after 48 hrs by coulter counting; conditions: HOP-62, 48 h, read-out: GI; method in brief: as §1
[12] = system: NCI-H226; assay: Growth inhibition of human NCI-H226 cells at 10 uM after 48 hrs by coulter counting; conditions: NCI-H226, 48 h, read-out: GI; method in brief: as §1
[13] = system: NCI-H23; assay: Growth inhibition of human NCI-H23 cells at 10 uM after 48 hrs by coulter counting; conditions: NCI-H23, 48 h, read-out: GI; method in brief: as §1
[14] = Growth inhibition of human NCI-322M cells at 10 uM after 48 hrs by coulter counting; conditions: read-out: GI; method in brief: as §1
[15] = system: NCI-H460; assay: Growth inhibition of human NCI-H460 cells at 10 uM after 48 hrs by coulter counting; conditions: NCI-H460, 48 h, read-out: GI; method in brief: as §1
[16] = system: NCI-H522; assay: Growth inhibition of human NCI-H522 cells at 10 uM after 48 hrs by coulter counting; conditions: NCI-H522, 48 h, read-out: GI; method in brief: as §1
[17] = system: HCT-116; assay: Growth inhibition of human HCT116 cells at 10 uM after 48 hrs by coulter counting; conditions: HCT-116, 48 h, read-out: GI; method in brief: as §1
[18] = system: HT-29; assay: Growth inhibition of human HT-29 cells at 10 uM after 48 hrs by coulter counting; conditions: HT-29, 48 h, read-out: GI; method in brief: as §1
[19] = system: KM12; assay: Growth inhibition of human KM12 cells at 10 uM after 48 hrs by coulter counting; conditions: KM12, 48 h, read-out: GI; method in brief: as §1
[20] = system: SF-268; assay: Growth inhibition of human SF268 cells at 10 uM after 48 hrs by coulter counting; conditions: SF-268, 48 h, read-out: GI; method in brief: as §1
[21] = system: SF-295; assay: Growth inhibition of human SF295 cells at 10 uM after 48 hrs by coulter counting; conditions: SF-295, 48 h, read-out: GI; method in brief: as §1
[22] = system: SNB-19; assay: Growth inhibition of human SNB19 cells at 10 uM after 48 hrs by coulter counting; conditions: SNB-19, 48 h, read-out: GI; method in brief: as §1
[23] = system: SNB-75; assay: Growth inhibition of human SNB75 cells at 10 uM after 48 hrs by coulter counting; conditions: SNB-75, 48 h, read-out: GI; method in brief: as §1
[24] = system: U-251; assay: Growth inhibition of human U251 cells at 10 uM after 48 hrs by coulter counting; conditions: U-251, 48 h, read-out: GI; method in brief: as §2
[25] = system: LOX IMVI; assay: Growth inhibition of human LOXIMVI cells at 10 uM after 48 hrs by coulter counting; conditions: read-out: GI; method in brief: as §1
[26] = system: M14; assay: Growth inhibition of human M14 cells at 10 uM after 48 hrs by coulter counting; conditions: M14, 48 h, read-out: GI; method in brief: as §1
[27] = system: MDA-MB-435; assay: Growth inhibition of human MDA-MB-435 cells at 10 uM after 48 hrs by coulter counting; conditions: MDA-MB-435, 48 h, read-out: GI; method in brief: as §1
[28] = system: SK-MEL-2; assay: Growth inhibition of human SK-MEL-2 cells at 10 uM after 48 hrs by coulter counting; conditions: SK-MEL-2, 48 h, read-out: GI; method in brief: as §1
[29] = system: SK-MEL-28; assay: Growth inhibition of human SK-MEL-28 cells at 10 uM after 48 hrs by coulter counting; conditions: SK-MEL-28, 48 h, read-out: GI; method in brief: as §1
[30] = system: SK-MEL-5; assay: Growth inhibition of human SK-MEL-5 cells at 10 uM after 48 hrs by coulter counting; conditions: SK-MEL-5, 48 h, read-out: GI; method in brief: as §1
[31] = system: NCI/ADR-RES; assay: Growth inhibition of human NCI/ADR-RES cells at 10 uM after 48 hrs by coulter counting; conditions: read-out: GI; method in brief: as §1
[32] = system: A498; assay: Growth inhibition of human A498 cells at 10 uM after 48 hrs by coulter counting; conditions: A498, 48 h, read-out: GI; method in brief: as §1
[33] = system: ACHN; assay: Growth inhibition of human ACHN cells at 10 uM after 48 hrs by coulter counting; conditions: read-out: GI; method in brief: as §1
[34] = system: CAKI-1; assay: Growth inhibition of human Caki1 cells at 10 uM after 48 hrs by coulter counting; conditions: CAKI-1, 48 h, read-out: GI; method in brief: as §1
[35] = system: UO-31; assay: Growth inhibition of human UO31 cells at 10 uM after 48 hrs by coulter counting; conditions: UO-31, 48 h, read-out: GI; method in brief: as §2
[36] = system: DU-145; assay: Growth inhibition of human DU145 cells at 10 uM after 48 hrs by coulter counting; conditions: DU-145, 48 h, read-out: GI; method in brief: as §1
[37] = system: MCF7; assay: Growth inhibition of human MCF7 cells at 10 uM after 48 hrs by coulter counting; conditions: MCF7, 48 h, read-out: GI; method in brief: as §1
[38] = system: BT-549; assay: Growth inhibition of human BT549 cells at 10 uM after 48 hrs by coulter counting; conditions: BT-549, 48 h, read-out: GI; method in brief: as §1
[39] = system: T47D; assay: Growth inhibition of human T47D cells at 10 uM after 48 hrs by coulter counting; conditions: read-out: GI; method in brief: as §2
[40] = system: OVCAR-8; assay: Growth inhibition of human OVCAR8 cells at 10 uM after 48 hrs by coulter counting; conditions: OVCAR-8, 48 h, read-out: GI; method in brief: as §1
[41] = system: 786-0; assay: Growth inhibition of human 786-0 cells at 10 uM after 48 hrs by coulter counting; conditions: 786-0, 48 h, read-out: GI; method in brief: as §1
[42] = system: SN12C; assay: Growth inhibition of human SN12C cells at 10 uM after 48 hrs by coulter counting; conditions: read-out: GI; method in brief: as §1
[43] = system: TK-10; assay: Growth inhibition of human TK10 cells at 10 uM after 48 hrs by coulter counting; conditions: TK-10, 48 h, read-out: GI; method in brief: as §2

Measured: inhibition of growth at 10 µM

CCN1CC2=C(N=C3SC=C(C)N3C2c2cccs2)/C(=C/c2cccs2)C1 (stereo not drawn)
17.7%: [10]
13.6%: [23]
21.8%: [35]
> 10%: all other assays above
